From PubChem
OX1R antag-1 – antagonists of human orexin 1 receptor (OX1R); O43613; OX1R-expressing cells, FRET antagonist read-out; inhibition, % at 6.6 µM; 330,000 compounds, 1.8% hits; AID 485270; in the data active = inhibition mostly above about 38%, no sharp cut-off; inactive = mostly below about 40%;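 note: 0% = agonist challenge alone and 100% = reference antagonist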
Target sequence (O43613 whole entry, looked up): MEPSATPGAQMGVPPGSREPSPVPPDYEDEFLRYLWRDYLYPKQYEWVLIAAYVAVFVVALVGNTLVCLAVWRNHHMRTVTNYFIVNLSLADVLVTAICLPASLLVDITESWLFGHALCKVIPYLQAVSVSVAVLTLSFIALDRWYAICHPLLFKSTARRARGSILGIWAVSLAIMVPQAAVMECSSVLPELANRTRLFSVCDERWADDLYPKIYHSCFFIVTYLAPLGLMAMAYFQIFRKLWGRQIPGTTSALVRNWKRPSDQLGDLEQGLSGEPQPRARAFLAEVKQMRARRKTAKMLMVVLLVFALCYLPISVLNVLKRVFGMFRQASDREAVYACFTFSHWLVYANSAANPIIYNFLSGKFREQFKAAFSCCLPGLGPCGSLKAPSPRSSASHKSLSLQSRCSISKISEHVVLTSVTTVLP
CHO parental Ca – counter-screen: ATP calcium response change in parental CHO cells | parental CHO-K1, ATP-induced calcium, Fluo-8 fluorescence | inhibition, % at 5.6 µM | 330,000 compounds, 0.63% hits | AID 463079;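 active = inhibition above that plate's mean sample inhibition plus 3 SD, cut at about 26% in these data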;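 note: 0% = ATP-challenged DMSO wells and 100% = DMSO wells without ATP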
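Assay system – parental CHO cells · Reagent – ATP stimulus · Detection – intracellular calcium via Fluo-8 no-wash fluorescent dye · Evaluation – percent inhibition of ATP-evoked calcium rise, normalized to controls · Controls – ATP wells versus no-ATP DMSO wells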
TAAR1 ag – agonists of human TAAR1; CHO RD-HGA16 TAAR1, Fluo-8 calcium fluorescence; vehicle wells 0%, saturating PEA agonist 100%; Q96RJ0; 360,000 compounds, 0.99% hits; activation, % at 3 µM;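 active = activation above the mean activation of all test compounds in the run plus 3 SD, cut at about 38% in these data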
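Repeats: no replicates (n 1) | Material: CHO-derived RD-HGA16 cells with stable Gα16 and human TAAR1 | Technique: Kinetic Fluo-8 calcium fluorescence | Schedule: 17-24 h seeding, 75 min 37 °C dye, 30 min RT | Evaluation: % activation from peak over basal fluorescence ratio, DMSO-to-PEA scaled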
OX1R antag-2 – human HCRTR1 antagonism; O43613; CHO/OX1R cells, Fluo-8 calcium fluorescence, orexin A; inhibition, % at 5 µM; 330,000 compounds, 0.43% hits;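 active = inhibition above its plate's threshold, mean inhibition of all tested compounds on the plate plus 3 SD, cut at about 37% in these data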;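 note: 0% = orexin A challenge wells and 100% = SB-334867-A antagonist wells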
TAAR1 antagonist – human TAAR1 antagonism; CHO RD-HGA16 TAAR1, Fluo-8 calcium fluorescence, antagonist; AID 624466; inhibition, % at 3 µM; Q96RJ0; 360,000 compounds, 1.5% hits;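 active = inhibition above a per-plate cutoff, the mean inhibition of test compounds on that plate plus 3 SD, cut at about 49% in these data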;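 note: 0% = DMSO plus EC80 beta-PEA response and 100% = DMSO alone without agonist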
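Assay system: RD-HGA16 CHO cells with stable hTAAR1 and Gα16 / Reagent: EC80 β-phenethylamine stimulus / Doses: 3 µM, single point / Timing: dye loading 75 min at 37 °C, then 30 min room temperature / Measured by: Fluo-8 intracellular calcium dye fluorescence, real-time kinetic reads / Controls: vehicle wells and EC80 agonist wells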
nonsel antag count – nonselective antagonism, TAAR1 counter-screen; shares compounds with TAAR1 antagonist; counterscreen cell line, calcium fluorescence, antagonist mode; inhibition, % at 3 µM; 2,400 compounds, 77% hits; AID 651780; in the data active = inhibition above about 22%;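 note: CHO-Ga16 host cells stimulated with ATP at an EC80 level; 0% = agonist EC80 plus vehicle and 100% = vehicle without agonist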
TAAR1 antag conf – human TAAR1 antagonism, confirmed; inhibition, % at 3 µM; AID 651785; shares compounds with TAAR1 antagonist; TAAR1-expressing cells, fluorescence antagonist read-out; 2,400 compounds, 40% hits; in the data active = inhibition above about 49%;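 note: CHO-Ga16 host cells challenged with agonist PEA near its EC80; 0% = agonist at EC80 plus vehicle and 100% = vehicle with no agonist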
Ga16 ag counter – nonselective Ga16 agonism, counter-screen | shares compounds with TAAR1 antagonist | Ga16-expressing cells, calcium fluorescence, agonist counterscreen | activation, % at 3 µM | 2,400 compounds, 18% hits | AID 651953; in the data active = activation above about 12%;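 note: 0% = vehicle wells and 100% = saturating stimulus response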
TAAR1 ag count – activates human TAAR1 in antagonist counter-screen | shares compounds with TAAR1 antagonist | hTAAR1 cell line, fluorescence activation, agonist mode | activation, % at 3 µM | 2,400 compounds, 2% hits; in the data active = activation above about 37%;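 note: CHO cells stably expressing TAAR1 with calcium dye readout; 0% = DMSO vehicle and 100% = full agonist response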
Active calls of the source: *; x = no result shown. Compounds with a hit are over-represented: about 4% of the library has one in this group of screens.

SMILES	OX1R antag-1	CHO parental Ca	TAAR1 ag	OX1R antag-2	TAAR1 antagonist	nonsel antag count	TAAR1 antag conf	Ga16 ag counter	TAAR1 ag count
O=C(c1ccco1)N1CCN(C(c2ccccc2Cl)c2nnnn2Cc2ccco2)CC1 (stereo not given)	10	-7	18	-19	62*	35*	55*	10	9
O=C(CN1C(=O)c2ccccc2C1=O)NC1CCS(=O)(=O)C1 (stereo not given)	x	x	2	x	-27	x	x	x	x
COC(=O)C1=C(C)N(Cc2ccc(C(F)(F)F)cc2)C(=NCc2ccc(C(F)(F)F)cc2)NC1c1ccc(F)cc1 (stereo not given)	x	x	24	x	41	x	x	x	x
CCN(CC)c1ncnc2c1cnn2Cc1ccc(Cl)cc1	17	-20	13	-24	54*	27*	40	7	8
COc1ccc(Nc2nc(N)nc(CN3CCC(C)CC3)n2)cc1	-7	-13	0	-11	-27	x	x	x	x
Cc1csc(N2CCN(c3cc4nc(-c5ccncc5)[nH]c4cc3Cl)CC2)n1	31	-19	16	-31	58*	30*	39	10	9
CCN1C(=O)[C@@H]2[C@@H]3CN(S(=O)(=O)c4ccc(C)cc4)[C@@H](c4ccccc4Cl)[C@@H]3C(=O)C[C@@H]2C1=O	x	x	1	x	2	x	x	x	x
CC(=O)N1CCN(c2ccccc2NC(=O)c2ccc(-c3cccc([N+](=O)[O-])c3)o2)CC1	5	-12	10	-15	66*	28*	49*	7	4
Cc1ccccc1NC(=O)Cc1nc(COC(=O)/C=C/c2ccc(F)cc2)cs1	x	x	3	x	33	x	x	x	x
COCc1ccc(C(=O)Nc2cccc(S(=O)(=O)N(C)c3ccccc3)c2)cc1	15	-2	10	-19	53*	32*	38	8	5
Cc1ccnc(NS(=O)(=O)c2ccccc2)c1	6	-8	7	-17	-3	x	x	x	x
CC1CN(C(=O)COC(=O)c2ccccc2O)CC(C)O1 (stereo not given)	7	-4	0	-3	-1	x	x	x	x
COc1cc(/C=C2\CCC/C(=C\c3ccc(O)c(OC)c3)C2=O)ccc1O	5	4	14	4	53*	35*	48	7	14
Cc1nn(Cc2c(F)c(F)c(F)c(F)c2F)c(C)c1NC(=O)c1ccc(COc2ccccc2Cl)cc1	x	x	x	x	x	14	x	5	x
NNC(=O)CNC(c1ccccc1)c1cc(Br)ccc1NC(=O)c1ccc(Br)cc1 (stereo not given)	-3	-22	7	-16	6	x	x	x	x
C[C@@H](C(=O)O)[C@H]1C[C@]1(C)[C@H](NC(=O)OCc1ccccc1)c1ccccc1	24	-8	-1	-8	75*	6	3	2	-1
O=C(/C=C/c1ccccc1)NC(=S)Nc1ccc(CN2CCOCC2)cc1	19	-15	17	-35	58*	41*	48	10	9
CCc1ccc(NC(=O)C2CCCN2c2nn3c(=O)cc(C)nc3s2)cc1 (stereo not given)	13	-16	9	-26	-31	x	x	x	x
CC1(C(=O)NS(=O)(=O)c2ccc3ccccc3c2)CCN1C(=O)Cc1ccc(-c2ccccc2)cc1 (stereo not given)	x	x	0	x	-16	x	x	x	x
COc1cccc(NC(=O)CN(C)C(=O)c2cc(-c3ccc(F)cc3)nc3ccccc23)c1	19	8	6	-5	75*	40*	60*	9	5
O=C(CCSCCC(=O)Nc1c(F)c(F)c(F)c(F)c1F)Nc1c(F)c(F)c(F)c(F)c1F	10	-2	10	-6	4	x	x	x	x
C[N+]1([O-])[C@@H]2Cc3cc4c(cc3[C@@H]1Cc1cc3c(cc12)OCO3)OCO4 (stereo not given in full)	15	-6	4	-9	-4	x	x	x	x
CCCCN(C(=O)c1cc(=O)[nH]c2ccccc12)c1c(N)n(CCCC)c(=O)[nH]c1=O	-3	-4	1	-8	-11	x	x	x	x
Cc1cccc(/C=N/NC(=O)c2ccccc2OCc2cccc(Br)c2)n1	5	-33	9	-26	64*	22*	45	7	15
Fc1ccccc1Cc1noc(CN2CCN(c3ccc(Cl)cn3)CC2)n1	22	5	-3	-25	10	x	x	x	x
SMILES	OX1R antag-1	CHO parental Ca	TAAR1 ag	OX1R antag-2	TAAR1 antagonist	nonsel antag count	TAAR1 antag conf	Ga16 ag counter	TAAR1 ag count
NC(=O)N/N=C\c1cc(Br)ccc1O	1	-9	2	-10	-1	x	x	x	x
CC(C)(C)OC(=O)C[C@H]1C/C=C\C[C@H](CC(=O)N(CCO)Cc2ccccc2)C(=O)N[C@@H](c2ccccc2)COC1=O	12	-18	21	-12	56*	30*	44	9	5
COc1ccc(-c2cc(C(=O)N(C)CC(=O)Nc3cccc(F)c3)c3ccccc3n2)cc1OC	x	x	15	x	76*	44*	61*	11	8
COC(=O)c1cc2c(c3c4cc(OC)ccc4n(S(=O)(=O)c4ccc(OC)cc4)c13)C(=O)N(Cc1ccccc1OC)C2	x	x	-1	x	-21	x	x	x	x
COc1ccc(C(=O)Nc2nc(CC(=O)NCc3ccc(F)cc3)cs2)cc1	4	5	16	-9	72*	48*	66*	14*	11
O=C(NC1CCCc2ccccc21)C1CCC(CNS(=O)(=O)c2cccc3nsnc23)CC1 (stereo not given)	25	5	8	-18	57*	15	42	6	19
COC(=O)c1ccc(NC(=O)Nc2ccc(F)cc2)cc1	64	7	34	26	10	x	x	x	x
Cc1ccccc1C1c2[nH]c3ccccc3c2C[C@H]2C(=O)N(c3ccccc3C(=O)NCCCN3CCOCC3)C(=O)N12 (stereo not given in full)	8	-22	14	-30	60*	29*	36	7	6
O=C(Nc1ccccc1N1CCN(C(=O)c2ccc(Cl)cc2)CC1)c1cc2ccccc2o1	15	-33	5	-21	33	x	x	x	x
O=C(OCC(=O)N(Cc1ccccc1)Cc1ccccc1)c1cccc(O)c1	6	-12	7	-17	63*	26*	40	2	2
CC(C)C(NS(=O)(=O)c1ccccc1F)C(=O)OCC(=O)NCc1ccco1 (stereo not given)	x	x	2	x	-38	x	x	x	x
C=Cc1cc2c(cc1O)CCC1C2CCC2(C)C(O)CCC12 (stereo not given)	x	x	8	x	58*	23*	44	9	7
